# Source: PubChem BioAssay (several laboratories)
# Only some compounds are listed: those with a hit (about 1.2% of all), similar ones and a draw of the others.
# Runt-CBFb FRET: inhibitors of RUNX1 Runt–CBFb binding, primary screen, biochemical, FRET, Cerulean-Runt, Venus-CBFb, uHTS | Runt-related transcription factor 1 (Homo sapiens) + Core-binding factor subunit beta … | Cerulean-Runt/Venus-CBFb FRET ratio 530/480, 1 h | inhibition, % at 20 µM | AID 1496, 2009 | hit rate 0.46% among 220,000;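 active means inhibition over about 50% at 20 µM in the single-dose screen, limit read from the data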
# Target sequence (Q01196 whole entry, looked up): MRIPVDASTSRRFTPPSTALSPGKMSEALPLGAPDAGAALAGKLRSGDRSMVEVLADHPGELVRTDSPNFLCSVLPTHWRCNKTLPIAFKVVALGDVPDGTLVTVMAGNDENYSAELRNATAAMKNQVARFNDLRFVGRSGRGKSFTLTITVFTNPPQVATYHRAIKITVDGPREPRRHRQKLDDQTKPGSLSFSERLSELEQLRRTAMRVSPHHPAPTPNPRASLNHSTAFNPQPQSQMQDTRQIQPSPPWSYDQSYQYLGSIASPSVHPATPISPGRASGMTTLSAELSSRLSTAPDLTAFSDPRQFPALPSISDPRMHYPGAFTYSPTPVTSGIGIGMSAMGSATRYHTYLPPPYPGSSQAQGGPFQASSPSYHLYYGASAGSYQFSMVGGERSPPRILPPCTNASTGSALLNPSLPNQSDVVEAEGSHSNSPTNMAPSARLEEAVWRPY
# Target sequence (Q13951 whole entry, looked up): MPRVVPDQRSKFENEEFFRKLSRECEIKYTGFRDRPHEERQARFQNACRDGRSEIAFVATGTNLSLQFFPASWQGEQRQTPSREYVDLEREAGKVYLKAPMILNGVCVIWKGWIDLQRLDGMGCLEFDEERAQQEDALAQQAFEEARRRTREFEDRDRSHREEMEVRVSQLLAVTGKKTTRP
#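 test system = Cerulean-tagged RUNX1 Runt domain (FRET donor) fusion protein | reagent = Venus-CBFb binding partner, 100 nM | incubation = protein complex preformed 1 h, compound exposure 1 h, room temperature, dark | detection = FRET fluorescence | read-out basis = loss of energy transfer signal | controls = 5 µM unlabeled CBFb as full-inhibition high control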
# Runt-SMMHC FRET: inhibitors of RUNX1 Runt–CBFb-SMMHC binding, primary screen, biochemical, FRET, Cerulean-Runt, Venus-CBFb-SMMHC, uHTS | Runt-related transcription factor 1 (Homo sapiens) + Core-binding factor subunit beta … | Cerulean-Runt/Venus-CBFb-SMMHC FRET ratio 530/480, 1 h | inhibition, % at 20 µM | hit rate 0.74% among 220,000;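 active means mean inhibition across duplicate retests at 20 µM reaching about 50%, limit read from the data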;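 further: inhibitors lower the FRET ratio by blocking Runt binding to CBFb-SMMHC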
# CaV13 FRET inh: Primary screen for inhibitors of IQ motif and Ca2+-dependent inactivation inhibitor domain binding in CACNA1D, Förster resonance energy transfer in living cells, …; HEK cells, CFP/YFP FRET ICDI-IQ, plate reader, 10 min; percent FRET-ratio fall versus neutral wells; inhibition, % at 12.3 µM; hit rate 0.098% among 340,000; AID 743397;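 active means mean replicate inhibition of at least 30% and at least 1% of replicates passing that level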
# RanGTP-Imp inh: inhibitors of RanGTP-importin-beta interaction, primary screen, biochemical, FRET, CFP-Ran, YFP-importin-beta, homogeneous | AID 2216, 2009 | Ran GTPase (GTP-bound) - importin-beta complex | inhibition, % (test concentration not listed) | hit rate 1.1% among 300,000 | cell-free CFP-Ran/YFP-importin-beta FRET ratio;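 active means more than half of the replicate wells show a fall in the fluorescence ratio signal beyond about 16%, limit read from the data, passing the limit was not always enough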
# YIC FRET counter: YIC intramolecular FRET probe signal interference, dose response, counter-screen for RanGTP-importin-beta inhibitor project, biochemical, fluorescence FRET; shares compounds with RanGTP-Imp inh; Purified YIC probe, intramolecular FRET ratio YFP/CFP; IC50, µM; hit rate 40% among 1,000;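 active means fitted half-maximal inhibitory concentration no more than tenfold above the top dose tested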
# A number is an active result; n = inactive; x = no result given.
SMILES,Runt-CBFb FRET,Runt-SMMHC FRET,CaV13 FRET inh,RanGTP-Imp inh,YIC FRET counter
O=c1cc(N2CCC(Cc3ccccc3)CC2)[nH]c(=O)n1C1CCCCC1,n,n,n,22,n
C/C(N)=C(/C#N)C(=O)COc1ncnc2ccccc12,x,x,n,22,n
CC(=O)Nc1ccc(S(=O)(=O)Nc2nc3ccccc3nc2N2CCOCC2)cc1,x,x,n,x,x
COC(=O)C1=C(C)N(Cc2ccc(C(F)(F)F)cc2)C(=NCc2ccc(C(F)(F)F)cc2)NC1c1ccccc1 (centres undefined),x,x,n,x,x
CCOC(=O)/C(C#N)=C\c1ccc(N2CCN(C)CC2)cc1,n,n,n,21,16
COc1ccc(C2c3c(ncn(Cc4ccco4)c3=N)Oc3ccc4ccccc4c32)cc1 (centres undefined),n,n,n,71,n
COc1cc(-c2nc3cnccn3c2NC(C)(C)CC(C)(C)C)ccc1O,x,x,n,n,x
CCOC(=O)/C(C#N)=C1/C=Nc2ccccc2N1,n,n,n,27,n
CCOC(=O)C1(CCc2ccccc2)CCN(Cc2ccccn2)CC1,n,n,n,17,n
O=[N+]([O-])c1cc(CN2CCCC2)ccc1Sc1ccc(Cl)cc1,n,n,n,19,n
COc1ccc([N+](=O)[O-])cc1NC(=O)CSc1ccc2ccccc2c1,n,n,n,n,x
Nc1nc(N2CCOCC2)nc(N(c2ccccc2)c2ccccc2)n1,n,n,n,21,n
CC1(C(=O)O)C=CCN1C(=O)c1ccccc1 (centres undefined),n,n,n,19,n
CCCn1ncc(CN2CCCC(C(=O)c3cccc(OC(C)C)c3)C2)c1C (centres undefined),n,n,n,n,x
C=CCNC(=O)c1cccc(OC2CCN(CC(C)(C)C)CC2)c1,x,x,n,18,n
CCCSc1nnc(-c2c[nH]c3ccccc23)n1CC,n,n,n,17,n
N#Cc1ccc(/C=C(\C(=O)C(=O)O)c2ccc3ccccc3n2)cc1,n,64,n,20,12
CCOC(=O)c1c(NC(=O)CSc2nnc3c(n2)[nH]c2ccccc23)sc2c1CCN(C)C2,x,x,x,24,n
N#C/C(=C\c1ccco1)c1nc2ccccc2s1,n,n,n,n,x
CCCC[C@@H]1C=C(C(=O)O)[C@H](c2ccc3c(c2)OCO3)N1S(=O)(=O)c1ccc(C)cc1,x,x,n,x,x
CCCN(CCO)Cc1cccc(Br)c1,n,n,n,20,n
C=CCNc1sc(C(=O)c2ccc(Br)s2)c(N)c1C#N,n,n,n,19,5.6
CCNC(=O)/C(C#N)=C/c1c(N(Cc2ccccc2)Cc2ccccc2)nc2ccccn2c1=O,n,n,n,n,x
O=C(/C=C/c1cccs1)c1ccc([N+](=O)[O-])cc1,n,n,n,n,x
O=C(Nc1cccc(N2C(=O)C=CC2=O)c1)c1cccs1,x,x,n,n,x
SMILES,Runt-CBFb FRET,Runt-SMMHC FRET,CaV13 FRET inh,RanGTP-Imp inh,YIC FRET counter
CCCc1c(-c2ccc(Cl)cc2)ncn1Cc1cccc(-c2ccccc2)c1,x,x,n,x,x
Cc1cc(NS(=O)(=O)c2ccc(NC(=O)c3ccccc3F)cc2)no1,x,x,n,x,x
Cc1sc2ncn(CC(=O)NCCCC(=O)N3CCN(Cc4ccc5c(c4)OCO5)CC3)c(=O)c2c1C,n,n,n,28,n
O=C(CCN1C(=O)COc2ccccc21)N1CCCCC1,n,n,n,24,n
Fc1ccc2cc(C3=CCCCC3)ncc2c1,x,x,n,x,x
CCOC(=O)/C(C#N)=C/c1ccc(N2CCN(C)CC2)cc1,n,n,n,20,16
COC(=O)C1=C(C)N(Cc2ccc(C)cc2)C(=O)/C1=C\c1ccc(O)c(OC)c1,n,n,n,n,x
